Active and inactive are the calls of the source. No cut-off for these calls is given here.
What was measured:
[1] = Metabolic stability in monkey assessed as half-life; type: ADME, Macaca mulatta; settings: rhesus monkey
[2] = biological target: T1, Sphingosine 1-phosphate receptor 1 (Homo sapiens, UniProt P21453); assay: Agonist activity at human S1P1 expressed in CHO cell membranes assessed as stimulation of [35S]-GTPgamma-S binding measured after 45 mins by liquid scintillation counting method relative to control; settings: Cell membrane, filed as agonist
T1 sequence (P21453 whole entry): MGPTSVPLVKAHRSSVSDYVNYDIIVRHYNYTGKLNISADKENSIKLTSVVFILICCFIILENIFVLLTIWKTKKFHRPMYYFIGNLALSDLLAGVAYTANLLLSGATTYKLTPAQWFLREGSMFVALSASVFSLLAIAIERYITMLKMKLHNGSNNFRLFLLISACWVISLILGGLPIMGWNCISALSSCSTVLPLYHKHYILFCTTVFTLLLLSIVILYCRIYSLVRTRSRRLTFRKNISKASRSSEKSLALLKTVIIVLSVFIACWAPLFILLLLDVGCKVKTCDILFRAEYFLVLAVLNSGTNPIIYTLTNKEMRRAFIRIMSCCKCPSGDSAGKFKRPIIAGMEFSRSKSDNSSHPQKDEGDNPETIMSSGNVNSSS
Procedure, shortened: (§1)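 S1P1/CHO cell membranes at 3 μg protein/well with 3-fold compound dilutions. [35S]GTPγS 0.2 nM final, 45 min at room temperature. Filter-plate capture, water washes, scintillation counting. EC50 taken at 50% of each compound's own Ymax.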

[3] = Oral bioavailability in cynomolgus monkey at 0.5 mg/kg; type: ADME, organism-based, Macaca fascicularis; settings: in vivo
[4] = Metabolic stability in dog assessed as half-life; type: ADME, Canis lupus familiaris
[5] = Ratio of plasma concentration in Lewis rat at 1 mg/kg, po measured at 4 hrs to plasma concentration in Lewis rat at 1 mg/kg, po measured at 24 hrs; type: ADME, organism-based; settings: in vivo
Cytochrome P450 3A4 = Cytochrome P450 3A4 (Homo sapiens, UniProt P08684); assay: Inhibition of CYP3A4 (unknown origin) using 7-benzyloxy resorufin as substrate; type: ADME
Chain of Cytochrome P450 3A4 (P08684 whole entry): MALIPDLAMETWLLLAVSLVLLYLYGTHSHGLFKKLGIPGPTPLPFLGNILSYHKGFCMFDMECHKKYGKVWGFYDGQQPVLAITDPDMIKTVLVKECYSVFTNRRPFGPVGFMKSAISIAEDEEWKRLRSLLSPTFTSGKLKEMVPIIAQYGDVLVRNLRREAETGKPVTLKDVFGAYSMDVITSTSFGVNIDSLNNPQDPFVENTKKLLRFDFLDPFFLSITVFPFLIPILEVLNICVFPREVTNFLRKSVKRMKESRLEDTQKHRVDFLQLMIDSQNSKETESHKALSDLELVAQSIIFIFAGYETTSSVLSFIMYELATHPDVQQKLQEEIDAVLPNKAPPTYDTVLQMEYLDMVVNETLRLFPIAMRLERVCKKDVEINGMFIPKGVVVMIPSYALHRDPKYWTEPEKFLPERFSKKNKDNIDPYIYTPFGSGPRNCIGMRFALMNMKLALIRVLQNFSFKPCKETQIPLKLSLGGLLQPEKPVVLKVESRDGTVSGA

[6] = biological target: Sphingosine 1-phosphate receptor 1 (Rattus norvegicus, UniProt P48303); assay: Agonist activity at rat S1P1 expressed in CHO cell membranes assessed as stimulation of [35S]-GTPgamma-S binding measured after 45 mins by liquid scintillation counting method; set-up: species or system Cell membrane; procedure, shortened: as §1
Chain of Sphingosine 1-phosphate receptor 1 (Rattus norvegicus, UniProt P48303) (P48303 whole entry): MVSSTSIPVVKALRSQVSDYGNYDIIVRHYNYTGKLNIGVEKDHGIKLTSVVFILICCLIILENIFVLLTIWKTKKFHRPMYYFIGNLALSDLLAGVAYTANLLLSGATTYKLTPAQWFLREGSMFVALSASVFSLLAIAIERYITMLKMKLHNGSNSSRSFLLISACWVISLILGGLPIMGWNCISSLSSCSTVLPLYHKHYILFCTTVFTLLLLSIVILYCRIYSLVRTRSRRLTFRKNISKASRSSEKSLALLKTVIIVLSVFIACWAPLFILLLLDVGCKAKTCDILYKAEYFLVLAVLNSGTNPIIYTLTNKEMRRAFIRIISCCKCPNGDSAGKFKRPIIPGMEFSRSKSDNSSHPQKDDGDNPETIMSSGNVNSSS

[7] = Protein binding in monkey assessed as bound fraction; type: ADME, Macaca mulatta; settings: rhesus monkey; read-out: PB (converted)
[8] = Volume of distribution at steady state in mouse at 5 mg/kg, po or 2 mg/kg, iv; type: ADME, organism-based; settings: in vivo, read-out: Vdss
[9] = Half-life in dog at 0.1 mg/kg, po or 0.1 mg/kg, iv; type: ADME, organism-based, Canis lupus familiaris; settings: in vivo
[10] = Cmax in cynomolgus monkey at 0.5 mg/kg, po or 0.5 mg/kg, iv; type: ADME, organism-based, Macaca fascicularis; set-up: dose 0.5 mg/kg; settings: in vivo
[11] = biological target: T2, Nuclear receptor subfamily 1 group I member 2 (Homo sapiens, UniProt O75469); assay: Transactivation of PXR (unknown origin); type: ADME
T2 sequence (O75469 whole entry): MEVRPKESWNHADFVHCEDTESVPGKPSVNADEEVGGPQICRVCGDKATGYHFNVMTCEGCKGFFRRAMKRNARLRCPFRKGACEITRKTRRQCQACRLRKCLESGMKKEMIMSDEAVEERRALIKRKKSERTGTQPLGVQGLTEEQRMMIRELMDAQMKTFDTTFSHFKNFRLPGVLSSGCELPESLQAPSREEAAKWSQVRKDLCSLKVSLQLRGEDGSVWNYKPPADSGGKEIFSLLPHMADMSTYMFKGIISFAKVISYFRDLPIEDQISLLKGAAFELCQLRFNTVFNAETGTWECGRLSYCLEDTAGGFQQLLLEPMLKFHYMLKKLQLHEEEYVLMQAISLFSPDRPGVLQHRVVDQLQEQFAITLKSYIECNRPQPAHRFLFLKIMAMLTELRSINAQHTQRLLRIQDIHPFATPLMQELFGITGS

[12] = Permeability of compound at pH 7.7 by PAMPA; type: ADME; settings: read-out: permeability
[13] = AUC in cynomolgus monkey at 0.5 mg/kg, po; type: ADME, organism-based, Macaca fascicularis; set-up: dose 0.5 mg/kg; settings: in vivo
Cytochrome P450 2C19 = Cytochrome P450 2C19 (Homo sapiens, UniProt P33261); assay: Inhibition of CYP2C19 (unknown origin); type: ADME
Chain of Cytochrome P450 2C19 (P33261 whole entry): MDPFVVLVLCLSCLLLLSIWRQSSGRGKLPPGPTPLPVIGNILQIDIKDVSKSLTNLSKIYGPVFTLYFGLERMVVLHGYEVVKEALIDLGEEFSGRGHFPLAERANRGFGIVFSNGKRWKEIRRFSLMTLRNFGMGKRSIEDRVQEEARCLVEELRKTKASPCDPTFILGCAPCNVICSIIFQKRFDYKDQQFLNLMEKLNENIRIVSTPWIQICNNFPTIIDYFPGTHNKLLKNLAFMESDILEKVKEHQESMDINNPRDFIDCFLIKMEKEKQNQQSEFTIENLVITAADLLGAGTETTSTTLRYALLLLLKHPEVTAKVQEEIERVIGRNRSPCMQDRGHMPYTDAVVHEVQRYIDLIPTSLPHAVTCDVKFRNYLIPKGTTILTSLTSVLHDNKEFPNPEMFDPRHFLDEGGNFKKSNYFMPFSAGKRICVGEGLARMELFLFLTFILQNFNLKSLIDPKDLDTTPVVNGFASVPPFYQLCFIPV

[14] = Volume of distribution at steady state in dog at 0.1 mg/kg, po or 0.1 mg/kg, iv; type: ADME, organism-based, Canis lupus familiaris; settings: in vivo, read-out: Vdss
[15] = biological target: Voltage-gated inwardly rectifying potassium channel KCNH2 (Homo sapiens, UniProt Q12809); assay: Inhibition of human ERG by patch clamp assay
Chain of Voltage-gated inwardly rectifying potassium channel KCNH2 (Q12809 whole entry): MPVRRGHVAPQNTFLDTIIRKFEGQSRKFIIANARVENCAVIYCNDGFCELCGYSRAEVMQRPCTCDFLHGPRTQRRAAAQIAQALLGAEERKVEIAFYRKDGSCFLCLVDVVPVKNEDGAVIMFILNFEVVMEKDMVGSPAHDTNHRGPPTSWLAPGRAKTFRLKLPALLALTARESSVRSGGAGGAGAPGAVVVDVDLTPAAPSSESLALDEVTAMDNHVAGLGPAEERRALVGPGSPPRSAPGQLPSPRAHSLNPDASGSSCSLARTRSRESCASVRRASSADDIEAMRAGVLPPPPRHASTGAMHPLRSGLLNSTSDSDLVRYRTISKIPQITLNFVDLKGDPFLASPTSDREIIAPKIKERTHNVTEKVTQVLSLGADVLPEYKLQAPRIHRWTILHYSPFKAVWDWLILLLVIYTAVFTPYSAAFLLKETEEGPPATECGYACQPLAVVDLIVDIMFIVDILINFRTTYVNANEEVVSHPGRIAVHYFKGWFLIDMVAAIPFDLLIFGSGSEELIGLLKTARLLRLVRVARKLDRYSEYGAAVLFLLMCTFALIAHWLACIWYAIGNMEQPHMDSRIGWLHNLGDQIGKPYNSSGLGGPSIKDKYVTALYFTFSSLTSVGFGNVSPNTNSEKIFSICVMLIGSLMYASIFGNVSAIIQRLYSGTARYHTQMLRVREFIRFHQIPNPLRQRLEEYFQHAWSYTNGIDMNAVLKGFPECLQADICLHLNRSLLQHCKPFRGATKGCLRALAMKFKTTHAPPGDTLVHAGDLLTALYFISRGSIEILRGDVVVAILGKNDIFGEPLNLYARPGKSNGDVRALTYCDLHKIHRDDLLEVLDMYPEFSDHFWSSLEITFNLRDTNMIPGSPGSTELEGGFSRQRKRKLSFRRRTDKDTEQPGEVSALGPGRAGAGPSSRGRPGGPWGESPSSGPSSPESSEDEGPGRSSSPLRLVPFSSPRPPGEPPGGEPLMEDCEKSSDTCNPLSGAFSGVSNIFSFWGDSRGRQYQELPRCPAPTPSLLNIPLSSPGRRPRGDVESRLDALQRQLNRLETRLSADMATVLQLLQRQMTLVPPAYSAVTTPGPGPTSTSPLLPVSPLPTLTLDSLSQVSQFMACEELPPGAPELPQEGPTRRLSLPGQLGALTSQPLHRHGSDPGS

[16] = Plasma concentration in Lewis rat at 1 mg/kg, po measured at 4 hr; type: ADME, organism-based; settings: Lewis, plasma
Procedure, shortened: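 Lewis rats received a single oral 1.0 mg/kg dose as solution or suspension in PEG300. Blood was drawn retro-orbitally under isoflurane at 4 h and 24 h, within the blood lymphocyte reduction study. n = 3−4 per group, group mean reported.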

[17] = biological target: T1, Sphingosine 1-phosphate receptor 1; assay: Agonist activity at human S1P1 expressed in CHO cell membranes assessed as stimulation of [35S]-GTPgamma-S binding measured after 45 mins by liquid scintillation counting method; set-up: species or system Cell membrane; procedure, shortened: as §1
Cytochrome P450 2B6 = biological target: T3, Cytochrome P450 2B6 (Homo sapiens, UniProt P20813); assay: Inhibition of CYP2B6 (unknown origin); type: ADME
T3 sequence (P20813 whole entry): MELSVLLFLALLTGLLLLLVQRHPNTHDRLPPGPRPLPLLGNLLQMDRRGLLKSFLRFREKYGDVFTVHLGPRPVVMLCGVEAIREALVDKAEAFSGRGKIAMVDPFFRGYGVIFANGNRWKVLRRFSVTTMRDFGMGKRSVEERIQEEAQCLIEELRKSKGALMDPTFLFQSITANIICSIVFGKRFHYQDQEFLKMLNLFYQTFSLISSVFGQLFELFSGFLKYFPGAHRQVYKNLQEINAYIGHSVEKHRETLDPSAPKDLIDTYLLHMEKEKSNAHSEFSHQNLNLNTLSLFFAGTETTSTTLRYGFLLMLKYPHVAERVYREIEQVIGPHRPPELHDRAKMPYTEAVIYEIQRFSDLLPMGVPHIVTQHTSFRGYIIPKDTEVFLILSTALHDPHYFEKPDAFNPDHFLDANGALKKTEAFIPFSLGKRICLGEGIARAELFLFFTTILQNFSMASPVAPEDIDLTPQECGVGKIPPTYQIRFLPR

Rattus norvegicus [18] = assay: Antiarthritic activity in Lewis rat model of Complete Freund's adjuvant-induced arthritis at 0.03 mg/kg, po QD administered for 21 days after CFA injection and measured weekly three times upto day 21 by water displacement plethysmometry; type: functional, organism-based; settings: time 21.0 day
Procedure, shortened: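 Male Lewis rats, 200−225 g, n = 8 per group. Immunized at the tail base with 100 μL of 10 mg/mL ground Mycobacterium butyricum in incomplete Freund's adjuvant. Oral dosing once daily in PEG300 vehicle from the day of immunization for 21 days, at 0.03, 0.1 or 1.0 mg/kg. Dexamethasone 0.1 mg/kg PO QD as positive control. Paw volume by water displacement plethysmometry, day 7 to day 21.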

[19] = Half-life in mouse at 5 mg/kg, po or 2 mg/kg, iv; type: ADME, organism-based; settings: in vivo
[20] = Clearance in rat at 1 mg/kg, po or 1 mg/kg, iv; type: ADME, organism-based; settings: in vivo
[21] = Tmax in cynomolgus monkey at 0.5 mg/kg, po or 0.5 mg/kg, iv; type: ADME, organism-based, Macaca fascicularis; settings: in vivo
[22] = AUC in rat at 1 mg/kg, po; type: ADME, organism-based; set-up: dose 1 mg/kg; settings: in vivo
Rattus norvegicus [23] = assay: Reduction in circulating lymphocytes count in Lewis rat blood assessed as effective dose administered orally measured at 4 to 24 hrs by hematology analyzer based analysis; type: functional; settings: po, time 4-24 hrs
[24] = Oral bioavailability in mouse at 5 mg/kg; type: ADME, organism-based; settings: in vivo
[25] = biological target: T1, Sphingosine 1-phosphate receptor 1; assay: Binding affinity to human S1P1
[26] = Protein binding in mouse assessed as bound fraction; type: ADME; settings: read-out: PB (converted)

half-life [1]: > 2 h
Emax [2]: 95%
bioavailability [3]: 80%
half-life [4]: > 2 h
Ratio [5]: 4
IC50 (Cytochrome P450 3A4): > 40000 nM
EC50 [6]: 0.31 nM
fraction unbound [7]: 0.005
Vd [8]: 2.2 L/kg
half-life [9]: 23.1 h
Cmax [10]: 410 nM
EC50 [11]: > 50000 nM
Papp [12]: 28 ×10⁻⁶ cm/s
AUC [13]: 3.4 µM·h
IC50 (Cytochrome P450 2C19): > 40000 nM
Vd [14]: 2.5 L/kg
concentration at 4 h [16]: 55 nM
EC50 [17]: 0.59 nM
IC50 (Cytochrome P450 2B6): > 40000 nM
half-life [19]: 15 h
clearance [20]: 8.5 mL/min/kg
Tmax [21]: 4 h
AUC [22]: 1.5 µM·h
F [24]: 80%
IC50 [25]: 0.38 nM
fraction unbound [26]: 0.007
SMILES: O=C(O)C1CN(Cc2ccc3c(c2)CCc2c-3noc2-c2onc(-c3ccccc3)c2C(F)(F)F)C1
IC50 [15]: 2000 nM
Activity (Rattus norvegicus [18]): inactive
ED50 (Rattus norvegicus [23]): 0.05 mg/kg

— ChEMBL document CHEMBL4680083, “Identification of Tricyclic Agonists of Sphingosine-1-phosphate Receptor 1 (S1P) Employing Ligand-Based Drug Design” (J Med Chem, 2016)
